Data set [1] in a line: Solubility of the compound in water at >100 uM. It is filed as physicochemical. Conditions: buffer.
Data set [2] addresses Glutamate NMDA receptor; Grin1/Grin2a (Rattus norvegicus, UniProt P35439+Q00959). Nature of the data set: Antagonist activity at rat recombinant GluN1/GluN2A receptor expressed in Xenopus laevis oocytes assessed as inhibition of glutamate-induced response by two-electrode voltage-clamp electrophysiology assay. It is filed as functional, cell-based, Oocyte. Conditions: read-out: Ki(app). A general note: In two-electrode clamp one electrode senses voltage and the other passes current.

The target of data set [3] is Glutamate receptor ionotropic, kainate 1 (Homo sapiens, UniProt P39086). Nature of the data set: Antagonist activity at human recombinant GluK1 receptor expressed in human HEK293 cells assessed as inhibition of glutamate-stimulated calcium influx by fluorescence assay. It is filed as functional, cell-based. The procedure, abridged: (§1)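 HEK293 lines stably expressing homomeric human GluK1(Q) or GluK2(Q), passaged no more than 20 times. Ca2+ influx is read as fluorescence, with concanavalin A present. Test compound is added in a first run, then L-glutamate plus antagonist in a second run (final glutamate 30 μM for GluK1, 10 μM for GluK2). IC50 values are converted to KB. Means ± s.e.m.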

The target of data set [4] is Glutamate receptor ionotropic, kainate 2 (Homo sapiens, UniProt Q13002). The data set is described as follows: Antagonist activity at human recombinant GluK2 receptor expressed in human HEK293 cells assessed as inhibition of glutamate-stimulated calcium influx by fluorescence assay. The data set is classed as functional, cell-based. The essentials:
as §1

For data set [5], the target named is Glutamate NMDA receptor; Grin1/Grin2b (Rattus norvegicus, UniProt P35439+Q00960). The data set is described as follows: Antagonist activity rat recombinant GluN1/GluN2B receptor expressed in Xenopus laevis oocytes assessed as inhibition of glutamate-induced response by two-electrode voltage-clamp electrophysiology assay. The data set is classed as functional, cell-based, Oocyte. The conditions noted are these: read-out: Ki(app). The procedure, abridged:
(§2)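 Two-electrode voltage clamp of oocytes expressing rat GluN1a with the given GluN2 subunit, held at −60 mV in buffer of 116 mM NaCl, 2 mM KCl, 0.3 mM BaCl2, 5 mM HEPES, pH 7.4. Response is the steady plateau to bath-applied 10 μM L-glutamate plus 10 μM glycine. IC50 converted to apparent Ki via Ki = IC50/(1 + [agonist]/EC50). Means ± s.e.m.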

Data set [6] deals with Glutamate NMDA receptor; Grin1/Grin2c (Rattus norvegicus, UniProt P35439+Q00961). The data set is described as follows: Antagonist activity rat recombinant GluN1/GluN2C receptor expressed in Xenopus laevis oocytes assessed as inhibition of glutamate-induced response by two-electrode voltage-clamp electrophysiology assay. Conditions: read-out: Ki(app). The data set is classed as functional, cell-based, Oocyte. The essentials:
as §2

The target in data set [7] is Ionotropic glutamate receptor NMDA 1/2D (Rattus norvegicus, UniProt P35439+Q62645). Nature of the data set: Antagonist activity rat recombinant GluN1/GluN2D receptor expressed in Xenopus laevis oocytes assessed as inhibition of glutamate-induced response by two-electrode voltage-clamp electrophysiology assay. It is filed as functional, cell-based, Oocyte. The conditions noted are these: read-out: Ki(app).

Data set [8] deals with Glutamate NMDA receptor; Grin1/Grin2c (Rattus norvegicus) (UniProt P35439+Q00961). The data set is described as follows: Antagonist activity rat recombinant GluN1/GluN2C receptor expressed in Xenopus laevis oocytes assessed as inhibition of glutamate-induced response at 100 uM by two-electrode voltage-clamp electrophysiology assay. The data set is classed as functional, cell-based. The conditions noted are these: Oocyte. The procedure, abridged: (§3)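 Rat GluN1a co-expressed with GluN2A, 2B, 2C or 2D in Xenopus oocytes. Two-electrode voltage clamp at −60 mV in buffer of 116 mM NaCl, 2 mM KCl, 0.3 mM BaCl2, 5 mM HEPES, pH 7.4. Response is the steady plateau evoked by bath-applied 10 μM L-glutamate plus 10 μM glycine. Read-out is percent antagonism by 100 μM test compound.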

In data set [9] the target is Glutamate NMDA receptor; Grin1/Grin2b (Rattus norvegicus) (UniProt P35439+Q00960). The data set is described as follows: Antagonist activity rat recombinant GluN1/GluN2B receptor expressed in Xenopus laevis oocytes assessed as inhibition of glutamate-induced response at 100 uM by two-electrode voltage-clamp electrophysiology assay. The data set is classed as functional, cell-based. Conditions: Oocyte. The essentials:
as §3

Data set [10] concerns Rattus norvegicus. Nature of the data set: Antinociceptive activity in Wistar rat at 30 mg/kg, ip. The data set is classed as functional, organism-based. More on the design: dose 30 mg/kg. The essentials:
(§4)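 Male Wistar rats (~250 g) with partial saphenous nerve ligation injury, tested on day 7 after injury and also before injury. Drug at 30 mg/kg or vehicle is given i.p. (n=5/group), with testing starting 15 min later. Mechanical threshold is taken from von Frey stimulus:response curves on both hindpaws (5 applications per hair). Thermal latency to radiant heat is the mean of 3 trials per hindpaw. Analysis by two-way ANOVA.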

For data set [11], the species on record is Rattus norvegicus. The data set is described as follows: Selectivity ratio of IC50 for rat GluK3 receptor to IC50 for rat GluK1 receptor. The essentials:
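IC50 ratio from whole-cell patch clamp on HEK293 cells stably expressing homomeric GluK1 or GluK3, voltage clamped at −70 mV, 20°C. Glutamate is applied fast through a theta tube. Antagonist is applied about 2 min or until the response is stable, at five concentrations per cell, giving a dose-response curve for each cell.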

The target in data set [12] is Glutamate receptor ionotropic, kainate 3 (Rattus norvegicus) (UniProt P42264). Nature of the data set: Displacement of [3H]-Kainate from wild type rat GluK3 receptor transfected in human HEK293 cells at 300 uM by immunoblot analysis. It is filed as cell-based. On the technique in general: Loss of bound radioactivity is the signal in a displacement assay; it reports binding, not function.

Data set [13] relates to HEK293. The data set is described as follows: Displacement of [3H]-Kainate from rat GluK3 A660S mutant transfected in human HEK293 cells at 100 uM by immunoblot analysis. The data set is classed as cell-based.
For data set [14], the target named is Glutamate receptor ionotropic, kainate 3 (Rattus norvegicus) (UniProt P42264). Nature of the data set: Displacement of [3H]-Kainate from wild type rat GluK3 receptor transfected in human HEK293 cells at 1 mM by immunoblot analysis. The data set is classed as cell-based.
Data set [15] deals with HEK293. The data set is described as follows: Displacement of [3H]-Kainate from […] rat GluK3 A660S mutant transfected in human HEK293 cells at 1 mM by immunoblot analysis. The data set is classed as cell-based.
The target of data set [16] is Glutamate receptor ionotropic, kainate 3 (Rattus norvegicus) (UniProt P42264). The data set is described as follows: Displacement of [3H]-Kainate from wild type rat GluK3 receptor transfected in human HEK293 cells at 100 uM by immunoblot analysis. The data set is classed as cell-based.
The test system of data set [17] is HEK293. Nature of the data set: Displacement of [3H]-Kainate from […] rat GluK3 A660S mutant transfected in human HEK293 cells at 300 uM by immunoblot analysis. The data set is classed as cell-based.
Data set [18] has as its target Glutamate receptor ionotropic, kainate 3 (Homo sapiens, UniProt Q13003). The data set is described as follows: Antagonist activity at human recombinant GluK3 receptor expressed in human HEK293 cells assessed as inhibition of glutamate-stimulated calcium influx by fluorescence assay. The data set is classed as functional, cell-based.
In data set [19] the test system is Rattus norvegicus. Nature of the data set: Antinociceptive activity in Wistar rat nerve injury model assessed as reversal of drop in mechanical withdrawal threshold at 30 mg/kg, ip administered before 1 hr on day 7 of injury relative to control. The data set is classed as functional, organism-based. More on the design: dose 30 mg/kg. The procedure, abridged: as §4

The species entered for data set [20] is Rattus norvegicus. Nature of the data set: Antagonist activity at AMPA receptor in CA3 region of rat hippocampus assessed as change in AMPA-mediated field excitatory postsynaptic potential at 100 uM. It is filed as functional, tissue-based. The procedure, abridged: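 Field EPSPs recorded from transverse rat hippocampal slices (400 μm), CA3 mossy fiber synapses. Compound 100 μM perfused 30 min. fEPSPs averaged every 2 min; slope between 20 and 80% of maximum measured and expressed as % of control slope. Mean ± s.e.m., n=4.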

Data set [21] relates to Rattus norvegicus. Nature of the data set: Antinociceptive activity in Wistar rat nerve injury model assessed as increased thermal withdrawal latency at 30 mg/kg, ip. The data set is classed as functional, organism-based. More on the design: dose 30 mg/kg. The procedure, abridged:
as §4

Structures are written as SMILES. Activity calls are given as the source filed them.

Chain of Glutamate receptor ionotropic, kainate 2 (Q13002 whole entry): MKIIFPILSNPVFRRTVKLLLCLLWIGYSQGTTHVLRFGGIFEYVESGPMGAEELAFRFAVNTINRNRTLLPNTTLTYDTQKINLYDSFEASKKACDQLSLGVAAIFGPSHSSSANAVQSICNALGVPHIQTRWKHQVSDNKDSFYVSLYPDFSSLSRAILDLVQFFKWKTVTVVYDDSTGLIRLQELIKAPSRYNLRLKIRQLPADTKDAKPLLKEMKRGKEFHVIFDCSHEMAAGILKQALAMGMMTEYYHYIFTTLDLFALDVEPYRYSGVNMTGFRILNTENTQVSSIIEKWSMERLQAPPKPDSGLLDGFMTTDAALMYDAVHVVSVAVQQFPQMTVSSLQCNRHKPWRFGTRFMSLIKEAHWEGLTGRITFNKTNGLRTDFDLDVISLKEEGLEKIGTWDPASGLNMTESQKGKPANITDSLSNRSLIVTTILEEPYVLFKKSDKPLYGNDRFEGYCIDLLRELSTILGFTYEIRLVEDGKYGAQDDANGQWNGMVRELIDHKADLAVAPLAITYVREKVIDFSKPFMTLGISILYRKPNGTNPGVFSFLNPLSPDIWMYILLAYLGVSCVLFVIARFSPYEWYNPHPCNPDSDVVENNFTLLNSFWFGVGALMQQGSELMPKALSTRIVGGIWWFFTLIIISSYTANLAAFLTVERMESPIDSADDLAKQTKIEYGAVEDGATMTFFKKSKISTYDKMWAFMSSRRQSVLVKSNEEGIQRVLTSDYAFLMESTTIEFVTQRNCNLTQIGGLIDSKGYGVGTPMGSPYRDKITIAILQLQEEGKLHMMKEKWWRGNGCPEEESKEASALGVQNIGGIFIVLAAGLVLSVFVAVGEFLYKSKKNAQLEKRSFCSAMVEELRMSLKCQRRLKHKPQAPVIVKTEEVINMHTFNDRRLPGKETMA
Chain of Glutamate receptor ionotropic, kainate 1 (P39086 whole entry): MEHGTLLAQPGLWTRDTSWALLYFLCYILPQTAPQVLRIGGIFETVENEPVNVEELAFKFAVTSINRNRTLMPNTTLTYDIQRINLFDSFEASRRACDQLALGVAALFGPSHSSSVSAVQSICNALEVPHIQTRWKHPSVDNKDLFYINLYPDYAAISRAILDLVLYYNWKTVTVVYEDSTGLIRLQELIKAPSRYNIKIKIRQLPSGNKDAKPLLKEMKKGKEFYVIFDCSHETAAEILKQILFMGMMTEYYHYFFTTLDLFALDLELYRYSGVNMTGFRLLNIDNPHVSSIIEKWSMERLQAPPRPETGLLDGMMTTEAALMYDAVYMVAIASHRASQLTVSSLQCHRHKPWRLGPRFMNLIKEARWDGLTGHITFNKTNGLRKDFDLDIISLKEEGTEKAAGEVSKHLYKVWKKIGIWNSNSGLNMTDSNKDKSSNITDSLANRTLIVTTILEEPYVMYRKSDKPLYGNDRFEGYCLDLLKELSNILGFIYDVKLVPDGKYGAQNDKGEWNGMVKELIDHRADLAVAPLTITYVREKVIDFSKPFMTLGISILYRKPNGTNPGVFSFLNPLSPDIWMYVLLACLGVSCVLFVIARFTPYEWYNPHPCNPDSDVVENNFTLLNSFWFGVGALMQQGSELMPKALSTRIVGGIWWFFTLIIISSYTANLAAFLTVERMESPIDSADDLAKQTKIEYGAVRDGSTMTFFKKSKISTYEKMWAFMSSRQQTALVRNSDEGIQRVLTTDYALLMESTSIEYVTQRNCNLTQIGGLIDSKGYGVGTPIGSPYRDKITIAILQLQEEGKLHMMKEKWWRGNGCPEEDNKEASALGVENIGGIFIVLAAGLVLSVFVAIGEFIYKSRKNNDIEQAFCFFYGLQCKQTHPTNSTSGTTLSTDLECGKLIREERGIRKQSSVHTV
Chain of Glutamate receptor ionotropic, kainate 3 (Rattus norvegicus) (P42264 whole entry): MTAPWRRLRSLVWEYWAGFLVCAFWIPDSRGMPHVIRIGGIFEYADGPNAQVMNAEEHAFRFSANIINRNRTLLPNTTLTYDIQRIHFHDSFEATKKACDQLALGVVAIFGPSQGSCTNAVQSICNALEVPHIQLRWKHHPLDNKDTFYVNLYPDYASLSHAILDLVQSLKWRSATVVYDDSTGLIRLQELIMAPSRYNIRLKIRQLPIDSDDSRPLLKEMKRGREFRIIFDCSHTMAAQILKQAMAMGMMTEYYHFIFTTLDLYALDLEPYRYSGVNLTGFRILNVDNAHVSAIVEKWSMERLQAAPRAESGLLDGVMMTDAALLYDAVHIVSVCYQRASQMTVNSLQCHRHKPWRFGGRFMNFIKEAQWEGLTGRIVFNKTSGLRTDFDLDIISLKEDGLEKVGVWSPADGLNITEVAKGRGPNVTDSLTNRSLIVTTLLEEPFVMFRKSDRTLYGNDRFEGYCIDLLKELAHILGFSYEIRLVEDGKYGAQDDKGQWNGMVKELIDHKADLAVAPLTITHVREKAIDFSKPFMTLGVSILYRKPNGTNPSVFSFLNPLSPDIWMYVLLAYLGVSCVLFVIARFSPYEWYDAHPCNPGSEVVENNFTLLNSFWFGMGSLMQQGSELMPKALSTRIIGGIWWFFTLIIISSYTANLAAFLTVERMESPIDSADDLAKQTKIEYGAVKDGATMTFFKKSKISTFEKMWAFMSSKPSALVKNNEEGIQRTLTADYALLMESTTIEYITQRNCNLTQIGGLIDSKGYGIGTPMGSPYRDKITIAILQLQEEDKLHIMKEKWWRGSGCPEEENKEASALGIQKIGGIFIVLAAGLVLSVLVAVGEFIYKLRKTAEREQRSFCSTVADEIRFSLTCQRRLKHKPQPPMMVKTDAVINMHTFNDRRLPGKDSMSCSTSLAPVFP
Chain of Glutamate NMDA receptor; Grin1/Grin2a (Q00959 whole entry, other chains not shown): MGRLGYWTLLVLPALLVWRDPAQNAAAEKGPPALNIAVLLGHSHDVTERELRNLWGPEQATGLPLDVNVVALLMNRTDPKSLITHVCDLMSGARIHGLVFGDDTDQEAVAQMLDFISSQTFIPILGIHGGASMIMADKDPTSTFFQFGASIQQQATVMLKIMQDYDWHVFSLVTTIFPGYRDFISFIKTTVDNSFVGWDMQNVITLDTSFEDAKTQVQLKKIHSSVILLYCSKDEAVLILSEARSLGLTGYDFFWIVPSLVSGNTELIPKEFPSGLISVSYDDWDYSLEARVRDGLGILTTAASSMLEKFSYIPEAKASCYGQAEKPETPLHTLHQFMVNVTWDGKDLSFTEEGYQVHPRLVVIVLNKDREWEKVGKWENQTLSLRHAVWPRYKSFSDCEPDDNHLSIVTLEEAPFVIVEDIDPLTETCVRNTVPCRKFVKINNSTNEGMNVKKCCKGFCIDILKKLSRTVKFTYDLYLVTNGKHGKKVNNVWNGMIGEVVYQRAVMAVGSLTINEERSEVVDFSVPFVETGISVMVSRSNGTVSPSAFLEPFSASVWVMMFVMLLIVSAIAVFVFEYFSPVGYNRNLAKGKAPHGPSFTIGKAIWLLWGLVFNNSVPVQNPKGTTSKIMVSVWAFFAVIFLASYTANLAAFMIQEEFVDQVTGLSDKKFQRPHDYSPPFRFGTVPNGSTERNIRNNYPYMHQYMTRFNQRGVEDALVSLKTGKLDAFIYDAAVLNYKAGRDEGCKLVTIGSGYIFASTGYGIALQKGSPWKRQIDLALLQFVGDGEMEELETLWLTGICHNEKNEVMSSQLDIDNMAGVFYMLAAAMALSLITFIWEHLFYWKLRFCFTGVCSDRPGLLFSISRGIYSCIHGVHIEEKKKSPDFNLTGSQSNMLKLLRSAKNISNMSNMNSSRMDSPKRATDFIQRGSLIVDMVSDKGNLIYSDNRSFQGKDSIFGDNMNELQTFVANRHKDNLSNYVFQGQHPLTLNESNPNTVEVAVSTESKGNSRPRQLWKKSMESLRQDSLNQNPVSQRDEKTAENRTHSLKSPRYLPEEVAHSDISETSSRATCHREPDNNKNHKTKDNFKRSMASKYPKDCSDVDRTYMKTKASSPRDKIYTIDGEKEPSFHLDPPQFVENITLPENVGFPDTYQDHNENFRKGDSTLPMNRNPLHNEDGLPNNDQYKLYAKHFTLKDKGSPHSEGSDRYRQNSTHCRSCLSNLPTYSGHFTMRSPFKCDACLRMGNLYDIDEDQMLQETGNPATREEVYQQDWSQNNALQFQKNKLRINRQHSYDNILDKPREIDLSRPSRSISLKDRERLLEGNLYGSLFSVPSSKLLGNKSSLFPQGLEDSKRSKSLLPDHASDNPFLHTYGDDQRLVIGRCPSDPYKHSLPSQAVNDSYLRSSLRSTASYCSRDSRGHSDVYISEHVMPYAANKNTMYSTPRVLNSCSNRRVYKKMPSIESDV
Chain of Glutamate receptor ionotropic, kainate 3 (Q13003 whole entry): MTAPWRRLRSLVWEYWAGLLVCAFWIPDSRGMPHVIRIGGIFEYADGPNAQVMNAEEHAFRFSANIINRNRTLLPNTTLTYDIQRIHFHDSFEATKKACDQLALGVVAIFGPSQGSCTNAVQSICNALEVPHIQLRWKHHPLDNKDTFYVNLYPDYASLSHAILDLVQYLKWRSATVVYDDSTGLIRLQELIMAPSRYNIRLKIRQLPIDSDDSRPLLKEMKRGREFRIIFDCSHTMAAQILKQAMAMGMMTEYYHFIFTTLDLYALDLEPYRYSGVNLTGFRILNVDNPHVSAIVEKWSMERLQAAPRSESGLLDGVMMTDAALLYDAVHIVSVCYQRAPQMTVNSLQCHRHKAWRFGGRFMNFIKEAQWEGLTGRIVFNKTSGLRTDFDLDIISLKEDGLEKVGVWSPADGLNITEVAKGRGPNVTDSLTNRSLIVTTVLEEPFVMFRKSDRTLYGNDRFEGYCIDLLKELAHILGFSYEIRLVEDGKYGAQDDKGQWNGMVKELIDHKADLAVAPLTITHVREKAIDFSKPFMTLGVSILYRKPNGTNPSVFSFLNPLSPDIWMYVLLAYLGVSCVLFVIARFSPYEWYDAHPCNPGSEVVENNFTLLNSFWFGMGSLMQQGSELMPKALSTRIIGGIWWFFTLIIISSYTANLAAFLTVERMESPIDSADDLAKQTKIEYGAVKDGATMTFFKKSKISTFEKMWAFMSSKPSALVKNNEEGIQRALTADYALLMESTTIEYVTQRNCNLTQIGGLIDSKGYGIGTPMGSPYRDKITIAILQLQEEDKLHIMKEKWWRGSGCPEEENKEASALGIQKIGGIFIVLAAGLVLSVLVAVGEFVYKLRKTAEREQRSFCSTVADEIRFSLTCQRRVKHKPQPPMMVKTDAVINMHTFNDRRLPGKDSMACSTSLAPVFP

The term Kb denotes the affinity of an antagonist, worked out from how it opposes an agonist. Turning to `O=C(O)[C@H]1NCCN(C(=O)c2ccc3cc(-c4ccccc4)ccc3c2)[C@H]1C(=O)O` (relative stereo), in data set [1], the solubility result is given as “Insoluble”. Besides, the Ki is greater than 100 µM in data set [2], greater than 100 µM in data set [5], 5.1 µM in data set [6] and 2.4 µM in data set [7]. The antagonist dissociation constant (Kb) in data set [3] was 5.8 µM; in data set [4], greater than 100 µM.
As usually defined, the inhibition is the change of the read-out against control, counted positive when it falls. `O=C(O)c1ccc(-c2ccc(C(=O)N3CCN[C@H](C(=O)O)[C@@H]3C(=O)O)cc2)cc1` (relative stereo): in data set [1], the solubility result is listed as “Insoluble”. Also, the inhibition in [8] and in data set [9] was less than 15% throughout. In data set [3], the Kb is 51.5 µM. In addition, the Ki in [5] and in data set [6] was greater than 100 µM throughout.
The IC50 is the concentration that gives 50% inhibition. `O=C(O)[C@H]1NCCN(C(=O)c2ccc3cc(I)c4ccccc4c3c2)[C@H]1C(=O)O` (relative stereo): the result with Rattus norvegicus [10], with Rattus norvegicus [19] and in the data set with Rattus norvegicus [21] was Active. Moreover, the Ratio IC50 in the data set listed under Rattus norvegicus [11] was greater than 100. In addition, the inhibition result (in data set [12]; with HEK293 [13]; in [14]; in the data set with HEK293 [15]; in [16]; in the data set with HEK293 [17]) was “Active” in each case. Moreover, the Ki was determined as 7.4 µM in data set [2], 3.8 µM in data set [5], 1.9 µM in [6] and 1 µM in [7]. In addition, the half-inhibitory concentration (IC50) in data set [3] was 0.65 µM; in [4], greater than 100 µM; in data set [18], 81.3 µM. Moreover, the Kb was 4.8 µM in data set [3] and greater than 100 µM in data set [4]. Besides, in the data set filed under Rattus norvegicus [20], the outcome was inactive.

The values are drawn from ChEMBL document CHEMBL1949555, “Piperazine-2,3-dicarboxylic acid derivatives as dual antagonists of NMDA and GluK1-containing kainate receptors” (J Med Chem, 2012).
